From ChEMBL document CHEMBL1649383, “Mode of action of epoxyphomalins A and B and characterization of related metabolites from the marine-derived fungus Paraconiothyrium sp” (J Nat Prod, 2010)
≈ marks a conversion by molar mass, not a printed value.

Columns and labels:
[1] = Cytotoxicity against human GXF251L cells; assay type: functional, cell-based; settings: GXF 251L
Summary of the method: (§1)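 Monolayer cell survival and proliferation assay, run within a panel of 36 human tumor cell lines; IC50 determined per cell line.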

[2] = tested on: MCF7; assay: Cytotoxicity against human MCF7 cells; assay type: functional, cell-based
Summary of the method: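 Monolayer cell survival and proliferation assay run across a panel of 36 human tumour cell lines; IC50 values determined.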

[3] = Cytotoxicity against human MEXF 276L cells; assay type: functional, cell-based; settings: MEXF276L
Summary of the method: (§2)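 Monolayer cell survival and proliferation assay run across a panel of 36 human tumor cell lines, with IC50 determined from the resulting growth data.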

[4] = Cytotoxicity against human MEXF 394NL cells; assay type: functional, cell-based; summary of the method: as §2
[5] = Cytotoxicity against human MEXF 514L cells; assay type: functional, cell-based; summary of the method: as §2
[6] = tested on: OVCAR-3; assay: Cytotoxicity against human OVCAR3 cells; assay type: functional, cell-based; summary of the method: as §2
[7] = tested on: CWR22R; assay: Cytotoxicity against human 22Rv1 cells; assay type: functional, cell-based; summary of the method: as §1
[8] = Cytotoxicity against human PXF 1752L cells; assay type: functional, cell-based; summary of the method: as §2
[9] = Cytotoxicity against human UXF 1138L cells; assay type: functional, cell-based; summary of the method: as §2
[10] = Cytotoxicity against human BXF 1218L cells at 0.001 ug/ml relative to control; assay type: functional
[11] = tested on: T-24; assay: Cytotoxicity against human T24 cells at 0.001 ug/ml relative to control; assay type: functional
[12] = Cytotoxicity against human MEXF 276L cells at 0.001 ug/ml relative to control; assay type: functional, MEXF276L
[13] = Cytotoxicity against human MEXF 520L cells at 0.001 ug/ml relative to control; assay type: functional
[14] = Cytotoxicity against human OVXF 899L cells at 0.001 ug/ml relative to control; assay type: functional
[15] = tested on: HCT-116; assay: Cytotoxicity against human HCT116 cells at 0.01 ug/ml relative to control; assay type: functional
[16] = Cytotoxicity against human LXFL 1121L cells at 0.01 ug/ml relative to control; assay type: functional
[17] = Cytotoxicity against human LXFA 289L cells at 0.01 ug/ml relative to control; assay type: functional
[18] = Cytotoxicity against human LXFL 529L cells at 0.01 ug/ml relative to control; assay type: functional
[19] = tested on: MCF7; assay: Cytotoxicity against human MCF7 cells at 0.01 ug/ml relative to control; assay type: functional
[20] = Cytotoxicity against human MEXF 276L cells at 0.01 ug/ml relative to control; assay type: functional, MEXF276L
[21] = Cytotoxicity against human MEXF 462NL cells at 0.01 ug/ml relative to control; assay type: functional
[22] = tested on: PANC-1; assay: Cytotoxicity against human PANC1 cells at 0.01 ug/ml relative to control; assay type: functional
[23] = tested on: CWR22R; assay: Cytotoxicity against human 22Rv1 cells at 0.01 ug/ml relative to control; assay type: functional
[24] = Cytotoxicity against human RXF 486L cells at 0.01 ug/ml relative to control; assay type: functional
[25] = tested on: T-24; assay: Cytotoxicity against human T24 cells at 0.1 ug/ml relative to control; assay type: functional
[26] = tested on: HT-29; assay: Cytotoxicity against human HT-29 cells at 0.1 ug/ml relative to control; assay type: functional
[27] = Cytotoxicity against human LXFL 529L cells at 0.1 ug/ml relative to control; assay type: functional
[28] = Cytotoxicity against human MEXF 276L cells at 0.1 ug/ml relative to control; assay type: functional, MEXF276L
[29] = Cytotoxicity against human MEXF 394NL cells at 0.1 ug/ml relative to control; assay type: functional
[30] = tested on: LNCaP; assay: Cytotoxicity against human LNCAP cells at 0.1 ug/ml relative to control; assay type: functional
[31] = Cytotoxicity against human PC3M cells at 0.1 ug/ml relative to control; assay type: functional, PC-3M
[32] = tested on: T-24; assay: Cytotoxicity against human T24 cells at 1 ug/ml relative to control; assay type: functional
[33] = tested on: SF-268; assay: Cytotoxicity against human SF268 cells at 1 ug/ml relative to control; assay type: functional
[34] = Cytotoxicity against human GXF251L cells at 1 ug/ml relative to control; assay type: functional
[35] = Cytotoxicity against human LXFL 1121L cells at 1 ug/ml relative to control; assay type: functional
[36] = Cytotoxicity against human LXFA 289L cells at 1 ug/ml relative to control; assay type: functional
[37] = Cytotoxicity against human LXFA 526L cells at 1 ug/ml relative to control; assay type: functional
[38] = Cytotoxicity against human LXFA 629L cells at 1 ug/ml relative to control; assay type: functional
[39] = tested on: MCF7; assay: Cytotoxicity against human MCF7 cells at 1 ug/ml relative to control; assay type: functional
[40] = Cytotoxicity against human MEXF 276L cells at 1 ug/ml relative to control; assay type: functional, MEXF276L
[41] = Cytotoxicity against human MEXF 462NL cells at 1 ug/ml relative to control; assay type: functional
[42] = Cytotoxicity against human MEXF 520L cells at 1 ug/ml relative to control; assay type: functional
[43] = tested on: LNCaP; assay: Cytotoxicity against human LNCAP cells at 1 ug/ml relative to control; assay type: functional
[44] = Cytotoxicity against human RXF 393NL cells at 1 ug/ml relative to control; assay type: functional
[45] = tested on: SF-268; assay: Cytotoxicity against human SF268 cells at 10 ug/ml relative to control; assay type: functional
[46] = tested on: HT-29; assay: Cytotoxicity against human HT-29 cells at 10 ug/ml relative to control; assay type: functional
[47] = Cytotoxicity against human HNXF 536L cells at 10 ug/ml relative to control; assay type: functional
[48] = Cytotoxicity against human LXFL 1121L cells at 10 ug/ml relative to control; assay type: functional
[49] = Cytotoxicity against human LXFL 529L cells at 10 ug/ml relative to control; assay type: functional
[50] = Cytotoxicity against human LXFA 629L cells at 10 ug/ml relative to control; assay type: functional
[51] = tested on: NCI-H460; assay: Cytotoxicity against human H460 cells at 10 ug/ml relative to control; assay type: functional
[52] = Cytotoxicity against human MEXF 520L cells at 10 ug/ml relative to control; assay type: functional
[53] = Cytotoxicity against human OVXF 1619L cells at 10 ug/ml relative to control; assay type: functional
[54] = tested on: OVCAR-3; assay: Cytotoxicity against human OVCAR3 cells at 10 ug/ml relative to control; assay type: functional
[55] = tested on: PANC-1; assay: Cytotoxicity against human PANC1 cells at 10 ug/ml relative to control; assay type: functional
[56] = Cytotoxicity against human PC3M cells at 10 ug/ml relative to control; assay type: functional, PC-3M

For `C=C1[C@@H](O)[C@H]2O[C@@]2(C[C@H]2C(C)=CC[C@H]3C(C)(C)CCC[C@]23C)[C@@H](O)[C@H]1O` [EPOXYPHOLAMIN D], the IC50 [1] was 2.07 µM, the IC70 [1] was 2.75 µg/mL (≈ 7.6 µM) and the IC90 [1] was 17.4 µg/mL (≈ 47.9 µM). It also gave an IC50 [2] of 5.32 µM, an IC70 [2] of 4.01 µg/mL (≈ 11.1 µM) and an IC90 [2] of 8.33 µg/mL (≈ 23 µM). For the same compound, the IC50 [3] was 4.69 µM, the IC70 [3] was 5.54 µg/mL (≈ 15.3 µM) and the IC90 [3] was 18.1 µg/mL (≈ 49.8 µM). It also gave an IC50 [4] of 6.76 µM, an IC70 [4] of 4.64 µg/mL (≈ 12.8 µM) and an IC90 [4] of 8.8 µg/mL (≈ 24.3 µM). It also gave an IC50 [5] of 11.6 µM, an IC70 [5] of 6.57 µg/mL (≈ 18.1 µM) and an IC90 [5] of 10.2 µg/mL (≈ 28.2 µM). The IC50 [6] was 1.96 µM, the IC70 [6] was 2.71 µg/mL (≈ 7.48 µM) and the IC90 [6] was 12.6 µg/mL (≈ 34.7 µM). For the same compound, the IC50 [7] was 2.48 µM, the IC70 [7] was 3.06 µg/mL (≈ 8.45 µM) and the IC90 [7] was 10.6 µg/mL (≈ 29.4 µM). The IC50 [8] was 2.29 µM, the IC70 [8] was 3.05 µg/mL (≈ 8.42 µM) and the IC90 [8] was 12.3 µg/mL (≈ 34 µM). It also gave an IC50 [9] of 6.15 µM, an IC70 [9] of 4.64 µg/mL (≈ 12.8 µM) and an IC90 [9] of 9.64 µg/mL (≈ 26.6 µM). The Activity [10] was 106%, the Activity [11] was 100% and the Activity [12] was 98%. It also gave an Activity [13] of 97%, an Activity [14] of 103% and an Activity [15] of 97%. The Activity [16] was 135%, the Activity [17] was 101% and the Activity [18] was 99%. For the same compound, the Activity [19] was 102%, the Activity [20] was 98% and the Activity [21] was 122%. The Activity [22] was 92%, the Activity [23] was 81% and the Activity [24] was 99%. For the same compound, the Activity [25] was 104%, the Activity [26] was 108% and the Activity [27] was 100%. The Activity [28] was 98%, the Activity [29] was 99% and the Activity [30] was 103%. For the same compound, the Activity [31] was 73%, the Activity [32] was 126% and the Activity [33] was 117%. It also gave an Activity [34] of 41%, an Activity [35] of 97% and an Activity [36] of 102%. It also gave an Activity [37] of 119%, an Activity [38] of 53% and an Activity [39] of 68%. It also gave an Activity [40] of 59%, an Activity [41] of 68% and an Activity [42] of 86%. The Activity [43] was 136%, the Activity [44] was 118% and the Activity [45] was 1%. It also gave an Activity [46] of 1%, an Activity [47] of 5% and an Activity [48] of 5%. It also gave an Activity [49] of 14%, an Activity [50] of 6% and an Activity [51] of 3%. For the same compound, the Activity [52] was 5%, the Activity [53] was 10% and the Activity [54] was 13%. It also gave an Activity [55] of 7% and an Activity [56] of 5%.
